This note sets out measurements from ChEMBL document CHEMBL3102712, “Targeting the Warburg Effect in cancer; relationships for 2-arylpyridazinones as inhibitors of the key glycolytic enzyme 6-phosphofructo-2-kinase/2,6-bisphosphatase 3 (PFKFB3)” (Bioorg Med Chem, 2014).

The target of data set [1] is T1, 6-phosphofructo-2-kinase/fructose-2,6-bisphosphatase 3 (Homo sapiens, UniProt Q16875). The data set can be described thus: Inhibition of human recombinant GST-tagged PFKFB3 expressed in Escherichia coli BL21(DE3) using fructose 6-phosphate as substrate preincubated for 30 mins before substrate addition measured after 60 mins by kinase-glo assay. The gist of the method: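 GST-tagged human PFKFB3 was purified on glutathione sepharose. The compound was preincubated with enzyme for 30 min at 30 °C in 40 mM Tris pH 7.5, 20 mM MgCl2, 0.1 mg/mL BSA. ATP and F6P were then added in buffer containing 25 µM ATP and 1.25 mM F6P, for 60 min at 30 °C. Remaining ATP was read by Kinase-Glo luminescence. IC50 came from nonlinear regression, mean ± SD of ≥3 independent experiments.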
T1 sequence (Q16875 whole entry): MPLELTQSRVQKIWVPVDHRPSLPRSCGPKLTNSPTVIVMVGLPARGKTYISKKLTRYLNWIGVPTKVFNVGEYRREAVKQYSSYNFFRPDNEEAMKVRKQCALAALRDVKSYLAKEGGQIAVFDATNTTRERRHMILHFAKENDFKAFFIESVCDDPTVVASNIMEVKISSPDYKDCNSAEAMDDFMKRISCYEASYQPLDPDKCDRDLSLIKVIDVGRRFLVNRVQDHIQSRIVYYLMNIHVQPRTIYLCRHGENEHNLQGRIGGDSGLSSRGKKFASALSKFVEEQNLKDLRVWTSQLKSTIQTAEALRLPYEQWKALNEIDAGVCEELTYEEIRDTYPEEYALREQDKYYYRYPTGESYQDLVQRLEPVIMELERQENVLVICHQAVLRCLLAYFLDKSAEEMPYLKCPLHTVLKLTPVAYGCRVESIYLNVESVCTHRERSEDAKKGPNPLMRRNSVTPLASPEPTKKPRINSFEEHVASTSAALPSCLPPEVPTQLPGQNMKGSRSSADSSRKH

For data set [2], the target named is T1, 6-phosphofructo-2-kinase/fructose-2,6-bisphosphatase 3. The data set can be described thus: Inhibition of PFKFB3 in human HeLa cells assessed as reduction of fructose 2,6-bisphosphate level at IC50 after 8 hrs. The data set is classed as cell-based.
Data set [3] shares this target. The data set can be described thus: Inhibition of PFKFB3 in human HeLa cells assessed as reduction of lactate secretion at IC50 after 8 hrs. The data set is classed as cell-based.
Data set [4] shares this target. The following applies: 250 uM.
Data set [5] has the same target. The data set can be described thus: Inhibition of PFKFB3 (unknown origin).
Data set [6] has the same target. Briefly: Inhibition of PFKFB3-mediated glycolysis in human MDA-MB-231 cells assessed as extracellular acidification rate at 10 uM after 60 mins. The data set is classed as cell-based. Put shortly:
(§1)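 MDA-MB-231 cells were seeded at 15,000/well for 24 h, then switched to assay medium in an XF24 analyzer. After 2 baseline readings, compound (10 µM) was injected and ECAR tracked for 2 h. 2-Deoxyglucose (100 mM) was then injected as positive control and ECAR followed 32 min more. ECAR was expressed as % of baseline, with protein measured by BCA after RIPA lysis; n = 3.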

Data set [7] shares this target. The data set can be described thus: Inhibition of PFKFB3-mediated glycolysis in human MDA-MB-231 cells assessed as extracellular acidification rate at 10 uM after 2 hrs. Type of data set: cell-based. Put shortly:
as §1

A short description of data set [8]: Solubility of the compound. Type of data set: physicochemical.

Active and inactive are the calls of the source. No cut-off for these calls is given here.

Regarding `CC(=O)c1nnn(-c2cnn(-c3ccccc3)c(=O)c2I)c1C`, in data set [1], the IC50 worked out at 13 µM.
For the compound `O=c1c(-c2ccc(O)cc2)coc2c(O)c(O)ccc12`, the inhibition in data set [2] was 40%; in data set [3] it was over 30%.
Regarding `O=C(/C=C/c1ccc2ccccc2n1)c1ccncc1`, in data set [1], the IC50 is over 1000 µM. The same compound had an inhibition in data set [4] of 26%.
For the compound `CC(=O)c1nnn(-c2cnn(-c3ccc(C#N)cc3)c(=O)c2Br)c1C`, in data set [1], the IC50 is 8.4 µM.
As for `CCOc1c(-n2nnc(C(C)=O)c2C)cnn(-c2ccccc2)c1=O`, the IC50 in data set [1] was over 1000 µM.
Regarding `O=C(O)c1ccc(NS(=O)(=O)c2cccc3ccccc23)cc1O`, the IC50 in data set [1] and in data set [5] was 27 µM in each case.
Consider `CC(=O)c1nnn(-c2cnn(Cc3ccccc3)c(=O)c2)c1C`, for which, in data set [1], the IC50 was over 10000 µM.
On the same count and under the same terms, the result for `O=c1c(Br)c(N2CC3(COC3)C2)cnn1-c1ccccc1` reads over 1000 µM; that for `CCOC(=O)c1cn(-c2cnn(-c3ccccc3)c(=O)c2N2CC3(COC3)C2)nn1`, 55 µM.
Take `CC(=O)c1nnn(-c2cnn(-c3cncnc3)c(=O)c2Br)c1C`: in data set [6], the inhibition stood at 30%. In data set [1], the IC50 is 9.6 µM.
On to `NC(=O)CNc1cnn(-c2ccccc2)c(=O)c1Br`, for which the IC50 in data set [1] is over 1000 µM.
Still for that read-out and setting: with `CC(=O)c1nnn(-c2cnn(Cc3ccc(NCCN(C)C)cc3)c(=O)c2Br)c1C` the figure was over 500 µM.
Consider `O=C(/C=C/c1cccnc1)c1ccncc1`, for which the inhibition result in data set [7] was “inactive”. Also, in data set [5], the IC50 stood at 25 µM.
Turning to `CC(=O)c1nnn(-c2cnn(-c3ccc(OC(F)(F)F)cc3)c(=O)c2Br)c1C`, the inhibition in data set [6] was found to be 30%. In addition, in data set [1], the IC50 is 9.1 µM.
The like results for `CC(=O)c1nnn(-c2cnn(CCCc3ccccc3)c(=O)c2Br)c1C` were, in that order, 30% and 11 µM.
Regarding `CC(=O)c1nnn(-c2cnn(Cc3ccc(I)cc3)c(=O)c2Br)c1C`, in data set [1], the IC50 was 8.7 µM.
As to `CC(=O)c1nnn(-c2cnn(Cc3ccccc3)c(=O)c2Br)c1C`, the IC50 in data set [1] is 3.4 µM.
The same measure, in the same setting: with `CC(=O)c1nnn(-c2cnn(CCc3ccccc3)c(=O)c2Br)c1C` the figure was 2.6 µM; with `CC(=O)c1nnn(-c2cnn(-c3ccccc3)c(=O)c2C(C)C)c1C`, over 500 µM.
Take `CC(=O)c1nnn(-c2cnn(-c3ccc(Cl)cc3)c(=O)c2Br)c1C`: in data set [6], the inhibition was determined as 30%. The IC50 in data set [1] is 7 µM.
In the case of `O=C(c1ccncc1)c1cc2c(ccc3ccccc32)[nH]1`, in data set [8], the solubility result is on record as “Insoluble”. In addition, the IC50 in data set [5] is over 1000 µM.
As for `N#Cc1cccc2c1CCN(c1cnn(-c3ccccc3)c(=O)c1Br)C2`, the IC50 in data set [1] was over 500 µM.
As for `CC(=O)c1nnn(-c2cnn(-c3ccccc3)c(=O)c2Br)c1C`, the inhibition entry in data set [7] is “inactive”. In addition, the IC50 in data set [1] came out at 7.4 µM.
Turning to `O=c1c(Br)c(NCC2CCCO2)cnn1-c1ccccc1` (stereo unspecified), the IC50 in data set [1] was over 1000 µM.
Take `O=c1c(Br)c(N2CCOCC2)cnn1-c1ccccc1`: the IC50 in data set [1] is over 1000 µM.
The same measure, in the same setting: the result for `CC(=O)c1nnn(-c2cnn(-c3ccccc3)c(=O)c2Cl)c1C` reads 26 µM.
